Assay [1] is described as follows: Selectivity is the ratio of inhibitory concentrations at alpha4-beta1 integrin to alpha4-beta7 integrin.
The target of a further assay is T1, Integrin alpha-4/beta-7 (Homo sapiens, UniProt P13612+P26010).
T1 sequence (P13612 whole entry): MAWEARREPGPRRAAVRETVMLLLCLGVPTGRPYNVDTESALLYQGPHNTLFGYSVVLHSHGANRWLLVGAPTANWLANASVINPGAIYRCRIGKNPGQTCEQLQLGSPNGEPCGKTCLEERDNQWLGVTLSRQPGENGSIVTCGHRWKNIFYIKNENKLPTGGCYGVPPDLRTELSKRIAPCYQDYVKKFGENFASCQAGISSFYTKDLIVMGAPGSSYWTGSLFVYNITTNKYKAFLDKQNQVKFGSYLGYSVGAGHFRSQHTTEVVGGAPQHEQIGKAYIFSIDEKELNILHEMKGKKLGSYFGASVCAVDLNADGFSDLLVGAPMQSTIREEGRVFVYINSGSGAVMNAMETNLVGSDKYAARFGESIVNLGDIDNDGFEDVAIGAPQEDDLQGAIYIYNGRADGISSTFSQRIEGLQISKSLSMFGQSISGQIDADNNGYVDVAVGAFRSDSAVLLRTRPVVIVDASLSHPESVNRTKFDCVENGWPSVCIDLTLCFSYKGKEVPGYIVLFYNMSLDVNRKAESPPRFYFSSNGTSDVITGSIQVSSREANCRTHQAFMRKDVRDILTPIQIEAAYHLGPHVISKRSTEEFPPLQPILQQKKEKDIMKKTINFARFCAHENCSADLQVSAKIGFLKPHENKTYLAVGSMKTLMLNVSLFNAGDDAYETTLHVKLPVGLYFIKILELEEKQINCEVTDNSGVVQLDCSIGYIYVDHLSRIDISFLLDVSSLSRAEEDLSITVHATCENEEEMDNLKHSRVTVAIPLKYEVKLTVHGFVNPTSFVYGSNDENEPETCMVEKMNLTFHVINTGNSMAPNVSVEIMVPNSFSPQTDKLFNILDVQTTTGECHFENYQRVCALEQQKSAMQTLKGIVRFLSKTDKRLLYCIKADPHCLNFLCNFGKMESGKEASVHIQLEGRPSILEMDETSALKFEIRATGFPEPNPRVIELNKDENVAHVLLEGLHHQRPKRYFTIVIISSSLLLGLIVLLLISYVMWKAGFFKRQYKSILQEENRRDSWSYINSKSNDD
T1 sequence (P26010 whole entry): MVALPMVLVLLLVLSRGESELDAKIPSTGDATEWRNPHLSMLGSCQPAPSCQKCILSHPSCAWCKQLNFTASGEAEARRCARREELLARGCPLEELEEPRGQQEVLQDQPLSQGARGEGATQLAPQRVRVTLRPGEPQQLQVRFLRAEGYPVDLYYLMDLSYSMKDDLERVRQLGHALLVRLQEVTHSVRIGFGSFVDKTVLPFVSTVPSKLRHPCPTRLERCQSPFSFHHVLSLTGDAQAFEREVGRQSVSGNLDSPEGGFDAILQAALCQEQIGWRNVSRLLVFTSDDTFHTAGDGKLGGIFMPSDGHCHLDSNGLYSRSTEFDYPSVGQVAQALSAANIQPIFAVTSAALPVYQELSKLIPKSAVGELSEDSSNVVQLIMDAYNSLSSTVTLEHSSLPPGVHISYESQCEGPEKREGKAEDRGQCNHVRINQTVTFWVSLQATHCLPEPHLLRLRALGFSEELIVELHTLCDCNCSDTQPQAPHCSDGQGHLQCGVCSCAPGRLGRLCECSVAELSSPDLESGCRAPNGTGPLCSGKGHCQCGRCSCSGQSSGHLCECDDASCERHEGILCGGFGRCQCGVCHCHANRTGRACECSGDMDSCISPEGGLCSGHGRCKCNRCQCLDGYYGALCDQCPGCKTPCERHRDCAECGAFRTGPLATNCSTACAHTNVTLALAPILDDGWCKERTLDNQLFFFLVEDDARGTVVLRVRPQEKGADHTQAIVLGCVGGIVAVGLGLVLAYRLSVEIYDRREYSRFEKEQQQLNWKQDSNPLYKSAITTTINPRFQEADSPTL
Nature of the assay: Ability to block the alpha4-beta7 integrin-MAdCAM-1 binding interaction using a protein ELISA format. The assay is classed as protein-complex assay. An outline of the steps: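 Plates coated overnight at 4 °C with anti-human α4 antibody 9F10 (2 µg/mL), blocked in Tris pH 7.5 buffer with 1 mM MnCl2, Tween-20 and 0.5% BSA, then loaded with α4β7 purified from transfected JY cells (2 µg/mL). Compounds (1 nM–200 µM final, triplicate) plus MAdCAM-1-Ig-HRP (1 µg/mL), 2 h room temperature. TMB read at 450 nm; IC50 at half-maximal absorbance.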
(In general: In an ELISA, binding on a coated surface is turned into a signal by an enzyme label.)

The target in the next assay is Integrin alpha-4/beta-1 (Homo sapiens, UniProt P05556+P13612). Nature of the assay: Inhibitory concentration affording 50% inhibition of alpha4-beta1 integrin binding to VCAM-1, using ELISA assay. The assay is classed as protein-complex assay. Summed up: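 α4β1 extracted from Ramos cell membranes (lectin chromatography, gel filtration in 1% octylglucoside), with 1 mM MnCl2 throughout. Wells coated with 4 µg/mL recombinant soluble human VCAM-1 (5 N-terminal Ig domains, from CHO cells) and blocked with 1% BSA. Inhibitor and receptor 2 h at 37 °C in Tris pH 7.4. Bound receptor detected with anti-β1 mAb 2D4.6, then HRP anti-mouse and TMB at 450 nm. IC50 at half-maximal absorbance.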
Chain of Integrin alpha-4/beta-1 (P05556 whole entry, one chain of several, the tested form may be a part): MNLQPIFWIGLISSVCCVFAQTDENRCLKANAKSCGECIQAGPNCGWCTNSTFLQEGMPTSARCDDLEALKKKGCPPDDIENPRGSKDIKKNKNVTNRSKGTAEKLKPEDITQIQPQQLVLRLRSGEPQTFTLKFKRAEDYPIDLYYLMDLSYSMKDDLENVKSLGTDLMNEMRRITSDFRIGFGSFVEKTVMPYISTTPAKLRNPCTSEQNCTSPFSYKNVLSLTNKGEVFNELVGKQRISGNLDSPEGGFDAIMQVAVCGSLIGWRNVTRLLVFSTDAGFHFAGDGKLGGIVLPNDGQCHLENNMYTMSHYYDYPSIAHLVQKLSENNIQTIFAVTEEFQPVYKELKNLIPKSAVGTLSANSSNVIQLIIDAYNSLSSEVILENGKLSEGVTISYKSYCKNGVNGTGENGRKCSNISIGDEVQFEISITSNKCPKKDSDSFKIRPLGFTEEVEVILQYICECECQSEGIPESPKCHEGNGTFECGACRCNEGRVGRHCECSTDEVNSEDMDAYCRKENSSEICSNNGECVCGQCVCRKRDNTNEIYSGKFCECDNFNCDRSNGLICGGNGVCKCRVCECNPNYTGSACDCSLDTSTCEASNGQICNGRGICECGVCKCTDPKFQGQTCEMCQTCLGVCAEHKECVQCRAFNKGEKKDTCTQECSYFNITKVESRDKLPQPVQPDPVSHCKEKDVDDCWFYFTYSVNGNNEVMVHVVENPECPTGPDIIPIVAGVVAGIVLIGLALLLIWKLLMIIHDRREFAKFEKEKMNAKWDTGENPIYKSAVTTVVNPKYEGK

Assay [2] concerns the target Integrin alpha-IIb/beta-3 (Homo sapiens, UniProt P05106+P08514). Nature of the assay: Inhibition of alpha IIb beta3 integrin binding to fibrinogen. The assay is classed as protein-complex assay.
The target in another assay is Integrin alpha-V/beta-3 (Homo sapiens, UniProt P05106+P06756). Nature of the assay: Ability to block the alphaV-beta3 integrin binding to vitronectin. It counts as protein-complex assay.
Chain of Integrin alpha-V/beta-3 (P05106 27-788 limits assumed): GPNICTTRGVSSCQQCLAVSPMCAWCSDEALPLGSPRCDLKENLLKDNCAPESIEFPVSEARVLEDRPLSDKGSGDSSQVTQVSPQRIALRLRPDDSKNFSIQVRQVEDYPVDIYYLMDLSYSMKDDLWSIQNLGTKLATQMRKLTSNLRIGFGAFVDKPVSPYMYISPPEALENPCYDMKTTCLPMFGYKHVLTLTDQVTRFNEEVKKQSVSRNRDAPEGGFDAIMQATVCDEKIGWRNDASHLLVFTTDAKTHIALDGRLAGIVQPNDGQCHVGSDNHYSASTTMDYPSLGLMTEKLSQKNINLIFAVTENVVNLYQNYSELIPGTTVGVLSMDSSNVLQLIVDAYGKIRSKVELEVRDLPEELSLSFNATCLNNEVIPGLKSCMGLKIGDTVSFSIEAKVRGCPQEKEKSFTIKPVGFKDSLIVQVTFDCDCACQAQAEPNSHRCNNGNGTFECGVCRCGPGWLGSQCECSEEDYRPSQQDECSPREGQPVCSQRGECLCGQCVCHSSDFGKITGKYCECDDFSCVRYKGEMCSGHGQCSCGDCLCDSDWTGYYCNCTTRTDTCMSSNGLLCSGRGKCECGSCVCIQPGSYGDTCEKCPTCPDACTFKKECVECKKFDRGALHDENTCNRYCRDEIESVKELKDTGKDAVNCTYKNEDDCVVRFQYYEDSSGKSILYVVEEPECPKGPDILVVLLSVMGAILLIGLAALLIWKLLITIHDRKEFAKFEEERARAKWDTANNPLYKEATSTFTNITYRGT
Chain of Integrin alpha-V/beta-3 (P06756 31-889 limits assumed): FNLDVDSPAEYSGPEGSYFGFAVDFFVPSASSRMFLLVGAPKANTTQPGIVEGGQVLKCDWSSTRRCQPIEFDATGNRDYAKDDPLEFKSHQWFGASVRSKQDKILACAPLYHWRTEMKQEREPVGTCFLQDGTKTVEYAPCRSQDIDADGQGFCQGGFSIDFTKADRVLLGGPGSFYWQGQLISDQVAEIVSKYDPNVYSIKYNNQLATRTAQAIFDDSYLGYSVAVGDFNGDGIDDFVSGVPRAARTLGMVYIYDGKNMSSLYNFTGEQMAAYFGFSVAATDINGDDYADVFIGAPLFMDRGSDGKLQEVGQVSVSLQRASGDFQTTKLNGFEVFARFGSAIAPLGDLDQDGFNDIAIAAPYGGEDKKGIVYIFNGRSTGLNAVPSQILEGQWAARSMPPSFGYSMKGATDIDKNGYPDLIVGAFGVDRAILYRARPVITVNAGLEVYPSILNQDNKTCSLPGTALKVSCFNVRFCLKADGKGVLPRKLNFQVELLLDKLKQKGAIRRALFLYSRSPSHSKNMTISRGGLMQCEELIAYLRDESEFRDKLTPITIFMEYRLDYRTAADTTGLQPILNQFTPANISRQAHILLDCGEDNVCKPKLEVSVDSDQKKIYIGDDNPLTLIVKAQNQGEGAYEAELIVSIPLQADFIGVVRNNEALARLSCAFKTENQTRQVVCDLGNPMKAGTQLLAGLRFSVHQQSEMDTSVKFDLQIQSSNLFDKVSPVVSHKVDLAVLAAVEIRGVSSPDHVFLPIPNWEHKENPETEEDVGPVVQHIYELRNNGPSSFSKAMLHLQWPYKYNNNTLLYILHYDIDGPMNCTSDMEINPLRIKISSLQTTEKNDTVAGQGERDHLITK
Chain of Integrin alpha-V/beta-3 (P06756 891-1048 limits assumed): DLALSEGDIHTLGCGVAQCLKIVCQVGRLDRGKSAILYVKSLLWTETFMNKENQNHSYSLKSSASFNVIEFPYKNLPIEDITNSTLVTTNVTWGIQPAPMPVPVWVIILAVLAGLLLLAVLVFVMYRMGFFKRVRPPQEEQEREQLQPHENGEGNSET
Assay [3] concerns the target Intercellular adhesion molecule (ICAM-1), Integrin alpha-L/beta-2 (Homo sapiens, UniProt P05107+P05362+P20701). Nature of the assay: Ability to block alphaL-beta2 integrin binding to ICAM-1. The assay is classed as protein-complex assay.
In another assay the target is Integrin alpha-5/beta-1 (Homo sapiens, UniProt P05556+P08648). Nature of the assay: Ability to block the alpha5-beta1 integrin binding to fibronectin. The assay is classed as protein-complex assay.

Peptide text beside a SMILES is read from it.

Chain of Integrin alpha-IIb/beta-3 (P05106 27-788 limits assumed): as the sequence (P05106 27-788 limits assumed) above
Chain of Integrin alpha-IIb/beta-3 (P08514 32-887 limits assumed): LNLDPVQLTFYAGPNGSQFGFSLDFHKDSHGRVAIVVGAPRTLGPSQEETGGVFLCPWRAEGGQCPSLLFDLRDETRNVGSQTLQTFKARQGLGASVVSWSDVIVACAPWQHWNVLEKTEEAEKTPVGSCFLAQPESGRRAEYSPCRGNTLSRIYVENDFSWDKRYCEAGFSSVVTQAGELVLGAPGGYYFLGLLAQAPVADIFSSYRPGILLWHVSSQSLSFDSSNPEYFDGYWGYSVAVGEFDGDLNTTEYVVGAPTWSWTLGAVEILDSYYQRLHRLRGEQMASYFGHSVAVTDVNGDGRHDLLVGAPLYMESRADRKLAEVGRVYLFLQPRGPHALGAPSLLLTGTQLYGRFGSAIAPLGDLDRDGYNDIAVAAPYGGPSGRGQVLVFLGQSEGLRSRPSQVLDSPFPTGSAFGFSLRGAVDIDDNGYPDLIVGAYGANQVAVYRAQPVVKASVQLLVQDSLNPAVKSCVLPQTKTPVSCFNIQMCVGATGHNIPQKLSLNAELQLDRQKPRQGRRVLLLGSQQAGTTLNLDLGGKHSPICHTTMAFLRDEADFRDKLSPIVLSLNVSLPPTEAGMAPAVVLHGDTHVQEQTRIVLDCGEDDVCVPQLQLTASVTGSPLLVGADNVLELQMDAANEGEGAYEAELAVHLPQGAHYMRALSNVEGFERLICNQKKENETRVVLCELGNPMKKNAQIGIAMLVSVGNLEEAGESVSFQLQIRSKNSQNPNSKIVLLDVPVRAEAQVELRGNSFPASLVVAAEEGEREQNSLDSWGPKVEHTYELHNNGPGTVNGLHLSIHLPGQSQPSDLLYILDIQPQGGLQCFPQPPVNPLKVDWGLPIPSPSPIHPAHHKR
Chain of Integrin alpha-IIb/beta-3 (P08514 891-1039 limits assumed): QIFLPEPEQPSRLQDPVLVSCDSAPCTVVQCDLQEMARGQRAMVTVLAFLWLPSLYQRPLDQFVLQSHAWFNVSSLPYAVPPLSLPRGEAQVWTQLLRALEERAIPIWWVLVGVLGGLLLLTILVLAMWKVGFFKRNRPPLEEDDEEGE

For `CC(C)C[C@@H]1NC(=O)[C@@H](CCCN=C(N)N)NC(=O)[C@H](N)CSSC[C@H](C(N)=O)NC(=O)[C@@H](CC(C)C)NC(=O)[C@H]([C@@H](C)O)NC(=O)[C@@H](CC(=O)O)NC1=O`, the Ratio in assay [1] worked out at 0.42.
The same measure, in the same setting: under `CC(C)C[C@H]1NC(=O)[C@H](CO)NC(=O)[C@@H](CC(=O)O)NC(=O)[C@H](CO)NC(=O)[C@@H](CCCN=C(N)N)NC(=O)[C@H](N)CSSC[C@H](C(N)=O)NC1=O` stands 48.
In general, IC50 refers to the concentration at which inhibition is half-maximal. A high value points to weaker potency in that assay. Turning to `CC(C)C[C@H]1NC(=O)[C@@H]([C@@H](C)O)NC(=O)[C@@H](CC(=O)O)NC(=O)[C@H](CO)NC(=O)[C@@H](CCCN=C(N)N)NC(=O)[C@H](N)CSSC[C@H](C(N)=O)NC1=O`, in assay [1], the Ratio is 2.5. Besides, the IC50 at Integrin alpha-4/beta-7 is 7.9 µM; at Integrin alpha-4/beta-1 it was 20 µM.
As for `CC(C)C[C@H]1NC(=O)[C@H]([C@@H](C)O)NC(=O)[C@@H](CC(=O)O)NC(=O)[C@H](CO)NC(=O)[C@@H](Cc2c[nH]cn2)NC(=O)[C@H](N)CSSC[C@H](C(N)=O)NC1=O`, the Ratio in assay [1] turned out to be 2.8.
On the same count and under the same terms, under `CC(C)C[C@H]1NC(=O)[C@H]([C@@H](C)O)NC(=O)[C@@H](CC(=O)O)NC(=O)[C@H](CO)NC(=O)[C@@H](CCCCN)NC(=O)[C@H](N)CSSC[C@H](C(N)=O)NC1=O` stands 6.
On the same count and under the same terms, under `CC(C)C[C@H]1NC(=O)[C@H]([C@@H](C)O)NC(=O)[C@@H](CC(=O)O)NC(=O)[C@H]([C@@H](C)O)NC(=O)[C@@H](CCCN=C(N)N)NC(=O)[C@H](N)CSSC[C@H](C(N)=O)NC1=O` stands 3.5; under `CC(C)C[C@H]1NC(=O)[C@H]([C@@H](C)O)NC(=O)[C@@H](CC(=O)O)NC(=O)[C@H](CO)NC(=O)[C@@H](CCCN=C(N)N)NC(=O)[C@H](N)CSSC[C@H](C(N)=O)NC1=O`, 35; under `CC(C)C[C@H]1NC(=O)[C@H]([C@@H](C)O)NC(=O)[C@@H](CC(N)=O)NC(=O)[C@H](CO)NC(=O)[C@@H](CCCN=C(N)N)NC(=O)[C@H](N)CSSC[C@H](C(=O)O)NC1=O`, 0.06.
Same read-out and setting: under `C[C@@H](O)[C@@H]1NC(=O)[C@@H](CC(=O)O)NC(=O)[C@H](CO)NC(=O)[C@@H](CCCN=C(N)N)NC(=O)[C@H](N)CSSC[C@H](C(N)=O)NC(=O)CNC1=O` stands greater than 9; under `CC(C)C[C@H]1NC(=O)[C@H]([C@@H](C)O)NC(=O)[C@@H](CC(=O)O)NC(=O)[C@H](CO)NC(=O)[C@@H](CCCN=C(N)N)NC(=O)[C@H](N)CSSC[C@H](C(=O)O)NC1=O`, 3.1.
Regarding `CC(C)C[C@H]1NC(=O)[C@H](C(C)C)NC(=O)[C@@H](CC(=O)O)NC(=O)[C@H](CO)NC(=O)[C@@H](CCCN=C(N)N)NC(=O)[C@H](N)CSSC[C@H](C(N)=O)NC1=O`, the Ratio in assay [1] was 15.5.
Same read-out and setting: under `CC(C)C[C@H]1NC(=O)[C@H]([C@@H](C)O)NC(=O)[C@@H](CC(N)=O)NC(=O)[C@H](CO)NC(=O)[C@@H](CCCN=C(N)N)NC(=O)[C@H](N)CSSC[C@H](C(N)=O)NC1=O` stands 0.5.
With `CC(C)C[C@@H]1NC(=O)[C@H]([C@@H](C)O)NC(=O)[C@H](CC(=O)O)NC(=O)[C@H](CO)NC(=O)[C@H](CCCN=C(N)N)NC(=O)[C@@H](N)CSSC[C@@H](C(=O)NCC(=O)N[C@@H](CCC(=O)O)C(N)=O)NC1=O` (HELM PEPTIDE1{C.R.S.D.T.L.C.G.E.[am]}$PEPTIDE1,PEPTIDE1,1:R3-7:R3$$$V2.0), the IC50 in assay [2] is greater than 25 µM; at Integrin alpha-V/beta-3, 1 µM; in assay [3], greater than 100 µM; at Integrin alpha-4/beta-7, 0.03 µM; on Integrin alpha-5/beta-1 it was 6.1 µM; on Integrin alpha-4/beta-1, 1.1 µM.
As to `CC(C)C[C@H]1NC(=O)[C@H]([C@H](C)O)NC(=O)[C@@H](CC(=O)O)NC(=O)[C@@H](CO)NC(=O)[C@@H](CCCN=C(N)N)NC(=O)[C@H](N)CSSC[C@H](C(N)=O)NC1=O`, in assay [1], the Ratio was greater than 2.3. Moreover, the figures for the IC50 on Integrin alpha-4/beta-7 and at Integrin alpha-4/beta-1 were 43 µM and greater than 100 µM, respectively.
As to `C[C@@H](O)[C@@H]1NC(=O)[C@@H](CC(=O)O)NC(=O)[C@H](CO)NC(=O)[C@@H](CCCN=C(N)N)NC(=O)[C@H](N)CSSC[C@H](C(N)=O)NC(=O)[C@H]2CCCN2C1=O`, the Ratio in assay [1] was 0.9.
The same measure, in the same setting: the result for `CC(C)C[C@H]1NC(=O)[C@H]([C@@H](C)O)NC(=O)[C@@H](CC(=O)O)NC(=O)[C@H](CO)NC(=O)[C@@H](Cc2ccccc2)NC(=O)[C@H](N)CSSC[C@H](C(N)=O)NC1=O` reads 0.09.
Still for that read-out and setting: under `CC(C)[C@H]1NC(=O)[C@H]([C@@H](C)O)NC(=O)[C@@H](CC(=O)O)NC(=O)[C@H](CO)NC(=O)[C@@H](CCCN=C(N)N)NC(=O)[C@H](N)CSSC[C@H](C(N)=O)NC1=O` stands 13.1.
